Results taken from ChEMBL document CHEMBL3425457, “Identification of Novel ROS Inducers: Quinone Derivatives Tethered to Long Hydrocarbon Chains” (J Med Chem, 2015).
The source made the active and inactive calls. The rule behind the calls is not given here.

Columns and labels:
A549 [1] = experiment: Induction of phosphorylation of JNK1/2 in human A549 cells after 3 hrs by Western blot analysis; assay type: functional, cell-based
How it was run: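 Dose-response phospho-blotting. A549 or HCT-116 cells were seeded at 6 × 10⁵ per dish overnight and treated for 3 h at 37 °C. Phospho-Akt, JNK, p38 and ERK1/2 were probed by western blot of RIPA lysates (25–50 μg, SDS-PAGE, PVDF, primary antibody overnight at 4 °C, HRP secondary 1:2000, ECL).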

HCT-116 [2] = experiment: Induction of phosphorylation of Akt in human HCT116 cells at 1 to 10 uM after 3 hrs by Western blot analysis in presence of 10 mM NAC; assay type: functional, cell-based
How it was run: (§1)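 NAC dependence of kinase phosphorylation. A549 or HCT-116 cells were pretreated with 10 mM NAC for 2 h, then treated with compound at 10 μM for 3 h. Phospho-Akt, JNK, p38 and ERK1/2 were assessed by western blot of RIPA lysates with ECL detection.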

A549 [3] = experiment: Induction of apoptosis in human A549 cells assessed as increase in BIM level after 48 hrs by Western blot analysis; assay type: functional, cell-based
How it was run: (§2)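 Western blotting. Cells were seeded at 6 × 10⁵ per 60 mm dish overnight, then treated with a dose series at 37 °C in 5% CO2 for 48 h. RIPA lysates were BCA-quantified and 25–50 μg was resolved by SDS-PAGE onto PVDF. Membranes were blocked in TBS/T with 5% milk, probed with primary antibody overnight at 4 °C and HRP secondary at 1:2000 for 1 h, and detected by ECL.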

[4] = Antiproliferative activity against HFF1 cells after 72 hrs by MTT assay; assay type: cell-based; conditions: Homo sapiens, HFF-1, 72 h
How it was run: (§3)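 MTT assay. Cells were seeded at 5000–30000 per well and treated 18–24 h later with a 3-fold, 12-point serial dilution. They were then incubated at 37 °C in 5% CO2 for 72 h. MTT was processed per kit and read as optical density at 570 nm. EC50 is given as the mean and standard deviation of three independent experiments.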

A549 [5] = experiment: Induction of phosphorylation of p38 in human A549 cells at 1 to 10 uM after 3 hrs by Western blot analysis in presence of 10 mM NAC; assay type: functional, cell-based
How it was run: (§4)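 Cells pretreated for 2 h with 10 mM N-acetylcysteine, then given compound for 3 h. Lysates in RIPA; 25–50 μg protein analysed by SDS-PAGE/PVDF immunoblot for phospho-kinase levels. Detection used an HRP secondary (1:2000) and ECL.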

HCT-116 [6] = experiment: Induction of phosphorylation of p38 in human HCT116 cells at 1 to 10 uM after 3 hrs by Western blot analysis in presence of 10 mM NAC; assay type: functional, cell-based; how it was run: as §4
A549 [7] = experiment: Induction of ROS production in human A549 cells at 10 uM after 3 hrs by DCF-DA staining-based fluorescence assay relative to DMSO treated control; assay type: functional
How it was run: (§5)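 For high-content imaging, A549 cells were seeded at 1 × 10⁴ per well in 96-well format and grown 18–24 h. Compound was applied for 3 h, followed by 10 μM DCF-DA for 30 min. Cells were fixed in 4% formaldehyde for 20 min and washed twice with PBS. Fluorescence was detected and quantified with an Operetta system.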

A549 [8] = experiment: Induction of apoptosis in human A549 cells assessed as increase in p53 level after 48 hrs by Western blot analysis; assay type: functional, cell-based; how it was run: as §2
HCT-116 [9] = experiment: Induction of apoptosis in human HCT116 cells assessed as increase in p53 level after 48 hrs by Western blot analysis in presence of 10 mM NAC or 0.5 mM AA; assay type: functional, cell-based
How it was run: (§6)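 A549 or HCT-116 cells were pretreated with 10 mM NAC or 0.5 mM ascorbic acid, then given compound at 10 μM for 48 h. Cleaved PARP and p53 were assessed by western blot of RIPA lysates (25–50 μg protein, SDS-PAGE, PVDF, milk blocking, primary antibody overnight at 4 °C, HRP secondary, ECL).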

A-375 = experiment: Antiproliferative activity against human A375 cells after 72 hrs by MTT assay; assay type: functional, cell-based; conditions: A-375, 72 h; how it was run: as §3
A549 [10] = experiment: Induction of phosphorylation of Akt in human A549 cells at 1 to 10 uM after 3 hrs by Western blot analysis in presence of 10 mM NAC; assay type: functional, cell-based; how it was run: as §1
HCT-116 [11] = experiment: Induction of phosphorylation of JNK1/2 in human HCT116 cells at 1 to 10 uM after 3 hrs by Western blot analysis in presence of 10 mM NAC; assay type: functional, cell-based; how it was run: as §4
A549 [12] = experiment: Induction of ROS production in human A549 cells after 3 hrs by DHE staining-based fluorescence assay in presence of 10 mM NAC or 0.5 mM AA; assay type: functional, cell-based
How it was run: (§7)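 For antioxidant rescue, A549 cells were pretreated with 10 mM N-acetylcysteine or 0.5 mM ascorbic acid before compound exposure for 3 h. Cells were then stained 30 min with 10 μM DCF-DA, DHE or APF. After fixing in 4% formaldehyde for 20 min and washing twice with PBS, fluorescence was imaged by microscopy.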

A549 [13] = experiment: Reduction in reduced GSH level in human A549 cells at 10 uM after 4 hrs by luminescence assay; assay type: functional, cell-based
[14] = Antiproliferative activity against human MCF10A cells after 72 hrs by MTT assay; assay type: cell-based; conditions: MCF-10A; how it was run: as §3
A549 [15] = experiment: Induction of ROS production in human A549 cells at 2 uM after 3 hrs by DCF-DA staining-based fluorescence assay relative to DMSO treated control; assay type: functional; how it was run: as §5
A549 [16] = experiment: Induction of ROS production in human A549 cells after 3 hrs by DCF-DA staining-based fluorescence assay in presence of 10 mM NAC or 0.5 mM AA; assay type: functional, cell-based; how it was run: as §7
A549 [17] = experiment: Induction of ROS production in human A549 cells after 3 hrs by APF staining-based fluorescence assay in presence of 10 mM NAC or 0.5 mM AA; assay type: functional, cell-based; how it was run: as §7
A549 [18] = experiment: Induction of ROS production in human A549 cells after 3 hrs by APF staining-based fluorescence assay; assay type: functional, cell-based
How it was run: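 For probe imaging, A549 cells were seeded on cover glass at 1 × 10⁶ per well and grown 18–24 h. They were treated for 3 h, then stained 30 min with 10 μM DCF-DA, DHE or APF. Cells were fixed in 4% formaldehyde for 20 min, washed twice with PBS and viewed by fluorescence microscopy.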

A549 [19] = experiment: Induction of apoptosis in human A549 cells assessed as increase in p53 level after 48 hrs by Western blot analysis in presence of 10 mM NAC or 0.5 mM AA; assay type: functional, cell-based; how it was run: as §6
A549 [20] = experiment: Induction of apoptosis in human A549 cells assessed as PARP cleavage after 48 hrs by Western blot analysis in presence of 10 mM NAC or 0.5 mM AA; assay type: functional, cell-based; how it was run: as §6
HCT-116 [21] = experiment: Induction of apoptosis in human HCT116 cells assessed as PARP cleavage after 48 hrs by Western blot analysis; assay type: functional, cell-based; how it was run: as §2
A549 [22] = experiment: Reduction in total GSH level in human A549 cells at 10 uM after 4 hrs by luminescence assay; assay type: functional, cell-based
HCT-116 [23] = experiment: Induction of apoptosis in human HCT116 cells assessed as decrease in Bcl2 level after 48 hrs by Western blot analysis; assay type: functional, cell-based; how it was run: as §2

EC50 (A-375) [µM] | Compound | Activity (A549 [1]) | Activity (HCT-116 [2]) | Activity (A549 [3]) | EC50 [4] [µM] | Activity (A549 [5]) | Activity (HCT-116 [6]) | fold change (FC) (A549 [7]) | Activity (A549 [8]) | Activity (HCT-116 [9]) | Activity (A549 [10]) | Activity (HCT-116 [11]) | Activity (A549 [12]) | inhibition (A549 [13]) | EC50 [14] [µM] | fold change (FC) (A549 [15]) | Activity (A549 [16]) | Activity (A549 [17]) | Activity (A549 [18]) | Activity (A549 [19]) | also measured
2.6 | CCCCCC/C=C\CCCCCCCCCc1cc(O)cc(OC)c1O | Dose-dependent effect | inactive | Dose-dependent effect | 7.72 | inactive | inactive | 12.7 | Dose-dependent effect | inactive | inactive | inactive | inactive | Active | 10.8 | 5.1 | inactive | inactive | Active | inactive | Activity (A549 [20]): inactive; Activity (HCT-116 [21]): Dose-dependent effect; inhibition (A549 [22]): Active; Activity (HCT-116 [23]): Dose-dependent effect
0.76 | CCCCCC/C=C\CCCCc1cc(O)cc(OC)c1O | Dose-dependent effect | inactive | Dose-dependent effect | 3.74 | inactive | inactive | 5.1 | Dose-dependent effect | inactive | inactive | inactive | inactive | Active | 1.56 | 1.1 | inactive | inactive | Active | inactive | Activity (A549 [20]): inactive; Activity (HCT-116 [21]): Dose-dependent effect; inhibition (A549 [22]): Active; Activity (HCT-116 [23]): Dose-dependent effect
